Converted amounts (≈) assume the structure as drawn.
What was measured:
Type in all cases: functional
Enterococcus faecalis = test: Antibacterial activity was determined against Gram-positive Streptococcus faecalis MGH-2 bacteria
Summary of the method: (§1)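 MICs, in micrograms per milliliter, were determined by standard microtitration (microdilution) techniques against each listed Gram-negative and Gram-positive strain.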

Staphylococcus aureus [1] = test: Antibacterial activity was determined against Gram-positive Staphylococcus aureus H228 bacteria; details: in the assay text read “Gram-positive” for “Gram-negative”; summary of the method: as §1
Escherichia coli [2] = test: Gyrase-drug induced cleavage against Escherichia coli
Summary of the method: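 Compounds were tested for induction of DNA gyrase-mediated cleavage. The value is the minimum drug concentration giving linear DNA at an intensity matching that produced by oxolinic acid at 10 μg/mL.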

Escherichia coli [3] = test: Protective dose against Escherichia coli H560 bacteria; details: read-out: PD50
Summary of the method: (§2)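 Acute lethal systemic infection model in female Charles River CD-1 mice. The value is the median protective dose (PD50, mg/kg), defined as the dose needed to protect 50% of mice from the lethal infection.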

Escherichia coli [4] = test: Antibacterial activity was determined against Gram-negative Escherichia coli Vogel bacteria; summary of the method: as §1
Escherichia coli [5] = test: Antibacterial activity was determined against Gram-negative Escherichia coli H560 bacteria; summary of the method: as §1
Streptococcus pyogenes [6] = test: Protective dose against Streptococcus pyogenes bacteria; details: read-out: PD50; summary of the method: as §2
Streptococcus pneumoniae [7] = test: Antibacterial activity was determined against Gram-positive Streptococcus pneumoniae SV-1 bacteria; summary of the method: as §1
Streptococcus pneumoniae [8] = test: Protective dose against Streptococcus pneumonia bacteria; details: read-out: PD50; summary of the method: as §2
Pseudomonas aeruginosa = test: Antibacterial activity was determined against Gram-negative Pseudomonas aeruginosa UI-18 bacteria; summary of the method: as §1
Klebsiella pneumoniae = test: Antibacterial activity was determined against Gram-negative Klebsiella pneumoniae MGH-2 bacteria; summary of the method: as §1
Enterobacter cloacae = test: Antibacterial activity was determined against Gram-negative Enterobacter cloacae HA2646 bacteria; summary of the method: as §1
Streptococcus pyogenes [9] = test: Antibacterial activity was determined against Gram-positive Streptococcus pyogenes C203 bacteria; summary of the method: as §1
Staphylococcus aureus [10] = test: Antibacterial activity was determined against Gram-positive Staphylococcus aureus UC-76 bacteria; details: in the assay text read “Gram-positive” for “Gram-negative”; summary of the method: as §1
Providencia rettgeri = test: Antibacterial activity was determined against Gram-negative Providencia rettgeri H1771 bacteria; summary of the method: as §1
Streptococcus pneumoniae [11] = test: Protective dose against Streptococcus pneumoniae bacteria; details: read-out: PD50; summary of the method: as §2

Row | SMILES | MIC (Enterococcus faecalis) [µg/mL] | MIC (Staphylococcus aureus [1]) [µg/mL] | MEC (Escherichia coli [2]) [µg/mL] | ED50 (Escherichia coli [3]) [mg/kg] | MIC (Escherichia coli [4]) [µg/mL] | MIC (Escherichia coli [5]) [µg/mL] | ED50 (Streptococcus pyogenes [6]) [mg/kg] | MIC (Streptococcus pneumoniae [7]) [µg/mL] | ED50 (Streptococcus pneumoniae [8]) [mg/kg] | MIC (Pseudomonas aeruginosa) [µg/mL] | MIC (Klebsiella pneumoniae) [µg/mL] | MIC (Enterobacter cloacae) [µg/mL] | MIC (Streptococcus pyogenes [9]) [µg/mL] | MIC (Staphylococcus aureus [10]) [µg/mL] | MIC (Providencia rettgeri) [µg/mL] | ED50 (Streptococcus pneumoniae [11]) [mg/kg]
1 | CC1(CN)CCN(c2c(F)cc3c(=O)c(C(=O)O)cn(C4CC4)c3c2F)C1 (stereo not drawn) | 0.013 (≈ 0.0344 µM) | 0.013 (≈ 0.0344 µM) | 2.62 | 2.1 | 0.05 (≈ 0.132 µM) | 0.013 (≈ 0.0344 µM) | 9 | 0.006 (≈ 0.0159 µM) | 5 | 0.4 (≈ 1.06 µM) | 0.1 (≈ 0.265 µM) | 0.025 (≈ 0.0662 µM) | 0.025 (≈ 0.0662 µM) | 0.003 (≈ 0.00795 µM) | 0.2 (≈ 0.53 µM) | –
2 | CCNCC1(c2ccccc2)CCN(c2c(F)cc3c(=O)c(C(=O)O)cn(C4CC4)c3c2F)C1 (stereo not drawn) | 0.2 (≈ 0.428 µM) | 0.1 (≈ 0.214 µM) | 2.62 | 37 | 0.4 (≈ 0.856 µM) | 0.1 (≈ 0.214 µM) | – | 0.025 (≈ 0.0535 µM) | – | 3.1 (≈ 6.63 µM) | 0.8 (≈ 1.71 µM) | 0.8 (≈ 1.71 µM) | 0.1 (≈ 0.214 µM) | 0.05 (≈ 0.107 µM) | 1.6 (≈ 3.42 µM) | –
3 | CC1(N)CCN(c2c(F)cc3c(=O)c(C(=O)O)cn(C4CC4)c3c2F)C1 (stereo not drawn) | 1.6 (≈ 4.4 µM) | 0.8 (≈ 2.2 µM) | 0.8 | – | 0.2 (≈ 0.55 µM) | 0.2 (≈ 0.55 µM) | – | 0.8 (≈ 2.2 µM) | – | 3.1 (≈ 8.53 µM) | 0.4 (≈ 1.1 µM) | 0.2 (≈ 0.55 µM) | 0.8 (≈ 2.2 µM) | 0.2 (≈ 0.55 µM) | 0.8 (≈ 2.2 µM) | –
4 | NC1CN(c2c(F)cc3c(=O)c(C(=O)O)cn(C4CC4)c3c2F)CC1c1ccccc1 (stereo not drawn) | 0.1 (≈ 0.235 µM) | 0.05 (≈ 0.118 µM) | 2.75 | – | 0.1 (≈ 0.235 µM) | 0.025 (≈ 0.0588 µM) | – | 0.1 (≈ 0.235 µM) | – | 1.6 (≈ 3.76 µM) | 0.2 (≈ 0.47 µM) | 0.2 (≈ 0.47 µM) | 0.1 (≈ 0.235 µM) | 0.025 (≈ 0.0588 µM) | 0.4 (≈ 0.94 µM) | –
5 | NC1CCN(c2c(F)cc3c(=O)c(C(=O)O)cn(C4CC4)c3c2F)C1 (stereo not drawn) | 0.05 (≈ 0.143 µM) | 0.05 (≈ 0.143 µM) | 0.1 | 1 | 0.013 (≈ 0.0372 µM) | 0.006 (≈ 0.0172 µM) | 7.5 | 0.05 (≈ 0.143 µM) | 15 | 0.1 (≈ 0.286 µM) | 0.025 (≈ 0.0716 µM) | 0.025 (≈ 0.0716 µM) | 0.05 (≈ 0.143 µM) | 0.025 (≈ 0.0716 µM) | 0.05 (≈ 0.143 µM) | –
6 | NCC1CN(c2c(F)cc3c(=O)c(C(=O)O)cn(C4CC4)c3c2F)CC1c1ccccc1 (stereo not drawn) | 0.013 (≈ 0.0296 µM) | 0.013 (≈ 0.0296 µM) | 2.62 | 27 | 0.1 (≈ 0.228 µM) | 0.013 (≈ 0.0296 µM) | 11 | 0.006 (≈ 0.0137 µM) | – | 1.6 (≈ 3.64 µM) | 0.1 (≈ 0.228 µM) | 0.2 (≈ 0.455 µM) | 0.013 (≈ 0.0296 µM) | 0.006 (≈ 0.0137 µM) | 0.4 (≈ 0.91 µM) | 25
7 | CN(C)CC1(c2ccccc2)CCN(c2c(F)cc3c(=O)c(C(=O)O)cn(C4CC4)c3c2F)C1 (stereo not drawn) | 0.05 (≈ 0.107 µM) | 0.05 (≈ 0.107 µM) | 2.62 | 50 | 0.05 (≈ 0.107 µM) | 0.013 (≈ 0.0278 µM) | – | 0.006 (≈ 0.0128 µM) | – | 0.4 (≈ 0.856 µM) | 0.1 (≈ 0.214 µM) | 0.05 (≈ 0.107 µM) | 0.025 (≈ 0.0535 µM) | 0.05 (≈ 0.107 µM) | 0.1 (≈ 0.214 µM) | –
8 | NCC1(c2ccccc2)CCN(c2c(F)cc3c(=O)c(C(=O)O)cn(C4CC4)c3c2F)C1 (stereo not drawn) | 0.05 (≈ 0.114 µM) | 0.025 (≈ 0.0569 µM) | 2.62 | 14 | 0.05 (≈ 0.114 µM) | 0.013 (≈ 0.0296 µM) | 21 | 0.013 (≈ 0.0296 µM) | – | 0.8 (≈ 1.82 µM) | 0.1 (≈ 0.228 µM) | 0.05 (≈ 0.114 µM) | 0.05 (≈ 0.114 µM) | 0.013 (≈ 0.0296 µM) | 0.2 (≈ 0.455 µM) | –
9 | NC1(c2ccccc2)CCN(c2c(F)cc3c(=O)c(C(=O)O)cn(C4CC4)c3c2F)C1 (stereo not drawn) | 0.05 (≈ 0.118 µM) | 0.013 (≈ 0.0306 µM) | 0.55 | 12 | 0.025 (≈ 0.0588 µM) | 0.013 (≈ 0.0306 µM) | 12 | 0.013 (≈ 0.0306 µM) | – | 0.2 (≈ 0.47 µM) | 0.05 (≈ 0.118 µM) | 0.006 (≈ 0.0141 µM) | 0.05 (≈ 0.118 µM) | 0.006 (≈ 0.0141 µM) | 0.05 (≈ 0.118 µM) | –
10 | NCC1CCN(c2c(F)cc3c(=O)c(C(=O)O)cn(C4CC4)c3c2F)C1 (stereo not drawn) | 0.025 (≈ 0.0688 µM) | 0.025 (≈ 0.0688 µM) | 0.25 | 6 | 0.025 (≈ 0.0688 µM) | 0.006 (≈ 0.0165 µM) | 4 | 0.006 (≈ 0.0165 µM) | 10 | 0.2 (≈ 0.55 µM) | 0.05 (≈ 0.138 µM) | 0.05 (≈ 0.138 µM) | 0.013 (≈ 0.0358 µM) | 0.003 (≈ 0.00826 µM) | 0.1 (≈ 0.275 µM) | –
